Assay results from ChEMBL document CHEMBL1126948, “Exploration of neutral endopeptidase active site by a series of new thiol-containing inhibitors” (J Med Chem, 1993).

Tests used:
[1] = molecular target: T1, Angiotensin-converting enzyme (Homo sapiens, UniProt P12821); test: Inhibitory concentration was evaluated by inhibiting 50% of Angiotensin I Converting Enzyme activity using 50 uM N-Cbz-Phe-His-Leu as substrate
Procedure, shortened: (§1)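 Recombinant human ACE preincubated 15 min at 37 °C with various inhibitor concentrations in 50 mM Tris-HCl pH 7.4. N-Cbz-Phe-His-Leu then added to a final 0.05 mM. Reaction ran 15 min and was stopped with 2 M NaOH. His-Leu measured fluorimetrically (ex 365, em 495 nm) against a His-Leu calibration curve. IC50 by log probit of five concentrations, mean ± SEM of three independent experiments.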

Neprilysin = molecular target: T2, Neprilysin (Oryctolagus cuniculus, UniProt P08049); test: Inhibitory concentration was evaluated by Inhibiting 50% of Neutral endopeptidase enzyme (NEP) activity using 20 nM [3H]D-Ala2-Leu-enkephalin as substrate
T2 sequence (P08049 whole entry): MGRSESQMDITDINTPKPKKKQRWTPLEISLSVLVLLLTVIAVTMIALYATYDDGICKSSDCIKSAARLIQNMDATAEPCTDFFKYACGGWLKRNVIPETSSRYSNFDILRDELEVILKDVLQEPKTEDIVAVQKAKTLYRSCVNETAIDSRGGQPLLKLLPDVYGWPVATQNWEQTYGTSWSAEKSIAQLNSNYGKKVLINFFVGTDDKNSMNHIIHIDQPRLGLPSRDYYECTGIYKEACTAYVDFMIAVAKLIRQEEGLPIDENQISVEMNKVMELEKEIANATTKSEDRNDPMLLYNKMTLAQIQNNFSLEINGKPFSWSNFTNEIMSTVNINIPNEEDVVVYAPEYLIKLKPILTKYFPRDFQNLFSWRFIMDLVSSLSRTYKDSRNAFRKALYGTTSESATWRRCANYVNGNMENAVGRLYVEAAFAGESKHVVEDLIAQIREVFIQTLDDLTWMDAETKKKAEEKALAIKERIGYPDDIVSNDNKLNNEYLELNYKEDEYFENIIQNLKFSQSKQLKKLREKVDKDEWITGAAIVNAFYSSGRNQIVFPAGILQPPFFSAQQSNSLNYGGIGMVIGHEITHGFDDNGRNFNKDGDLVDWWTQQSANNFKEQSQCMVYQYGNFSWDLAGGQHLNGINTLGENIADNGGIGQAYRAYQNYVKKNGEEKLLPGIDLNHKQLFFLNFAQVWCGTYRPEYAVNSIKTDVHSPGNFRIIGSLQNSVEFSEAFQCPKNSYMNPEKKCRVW
Procedure, shortened: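 NEP purified to homogeneity from rabbit kidney, final 1 pmol/100 μL. Preincubated 15 min at 25 °C with or without increasing inhibitor concentrations in 50 mM Tris-HCl pH 7.4. [3H]-D-Ala2-Leu-enkephalin added to a final 20 nM. Stopped after 30 min with 0.5 M HCl. Tritiated metabolites separated on polystyrene beads. IC50 by log probit of five concentrations, mean ± SEM of three independent experiments.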

[2] = molecular target: T1, Angiotensin-converting enzyme; test: Inhibitory concentration was evaluated by Inhibiting 50% of Angiotensin I converting enzyme activity using 50 uM N-Cbz-Phe-His-Leu as substrate
[3] = molecular target: T1, Angiotensin-converting enzyme; test: Inhibitory concentration was evaluated by inhibiting 50% of Angiotensin I Converting Enzyme activity using 50 micro M N-Cbz-Phe-His-Leu as substrate; procedure, shortened: as §1

T1 sequence (P12821 whole entry): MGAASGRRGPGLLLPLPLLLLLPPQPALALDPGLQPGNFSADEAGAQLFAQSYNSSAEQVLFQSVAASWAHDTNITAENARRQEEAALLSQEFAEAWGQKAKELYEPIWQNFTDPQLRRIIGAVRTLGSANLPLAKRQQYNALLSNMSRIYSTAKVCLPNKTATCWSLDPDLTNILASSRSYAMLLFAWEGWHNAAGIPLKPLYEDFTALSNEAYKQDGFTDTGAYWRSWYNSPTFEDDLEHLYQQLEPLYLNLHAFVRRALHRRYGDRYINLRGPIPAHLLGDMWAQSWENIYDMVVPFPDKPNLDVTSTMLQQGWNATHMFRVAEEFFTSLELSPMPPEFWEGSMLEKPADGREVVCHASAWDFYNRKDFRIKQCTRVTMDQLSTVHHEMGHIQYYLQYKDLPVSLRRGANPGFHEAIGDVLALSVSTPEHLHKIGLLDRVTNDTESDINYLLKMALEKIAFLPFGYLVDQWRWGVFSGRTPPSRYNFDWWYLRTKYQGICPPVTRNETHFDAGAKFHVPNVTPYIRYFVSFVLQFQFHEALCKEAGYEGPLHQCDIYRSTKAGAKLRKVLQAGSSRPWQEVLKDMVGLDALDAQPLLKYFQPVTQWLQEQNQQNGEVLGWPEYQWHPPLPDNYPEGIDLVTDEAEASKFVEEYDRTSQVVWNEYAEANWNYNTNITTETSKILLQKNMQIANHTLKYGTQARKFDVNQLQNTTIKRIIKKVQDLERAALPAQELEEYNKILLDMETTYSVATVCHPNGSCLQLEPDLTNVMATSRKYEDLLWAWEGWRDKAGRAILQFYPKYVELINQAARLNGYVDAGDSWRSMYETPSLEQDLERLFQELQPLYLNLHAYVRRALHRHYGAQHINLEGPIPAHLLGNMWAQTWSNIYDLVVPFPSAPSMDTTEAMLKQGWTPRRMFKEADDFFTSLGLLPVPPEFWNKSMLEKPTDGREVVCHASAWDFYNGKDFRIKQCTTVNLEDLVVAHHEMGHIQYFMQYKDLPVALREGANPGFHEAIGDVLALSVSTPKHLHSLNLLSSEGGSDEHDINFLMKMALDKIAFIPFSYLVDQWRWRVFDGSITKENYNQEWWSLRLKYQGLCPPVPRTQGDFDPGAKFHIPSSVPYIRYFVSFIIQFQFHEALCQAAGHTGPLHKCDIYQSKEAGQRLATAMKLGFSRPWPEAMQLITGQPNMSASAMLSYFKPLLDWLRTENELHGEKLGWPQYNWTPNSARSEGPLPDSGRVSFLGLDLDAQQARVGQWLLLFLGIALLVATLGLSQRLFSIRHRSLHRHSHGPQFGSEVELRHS

Row | SMILES | IC50 [1] | IC50 (Neprilysin) | IC50 [2] | IC50 [3]
1 | CC(C)CC(S)C(Cc1ccccc1)C(=O)NC(Cc1ccc(O)cc1)C(=O)O (stereo not given) | 710 nM | 26 nM |  | 
2 | CC(C)C(C(=O)NC(Cc1ccc(O)cc1)C(=O)O)C(S)CCc1ccccc1 (stereo not given) | 4500 nM | 53 nM |  | 
3 | CCC(C)C(NC(=O)C(Cc1ccccc1)C(C)S)C(=O)NC(Cc1ccc(O)cc1)C(=O)O (stereo not given) |  | 380 nM | 300 nM | 
4 | CC(C)CC(S)CC(=O)NC(Cc1ccccc1)C(=O)O (stereo not given) | 10000 nM | 37 nM |  | 
5 | CC(C)CC(S)[C@H](Cc1ccccc1)C(=O)N[C@@H](C)C(=O)O (stereo not given in full) | 4000 nM | 40 nM |  | 
6 | CCCCC(NC(=O)C(Cc1ccccc1)C(C)S)C(=O)NC(Cc1ccc(O)cc1)C(=O)O (stereo not given) |  | 50 nM | 6100 nM | 
7 | CC(C)C[C@@H](S)[C@H](Cc1ccccc1)C(=O)N[C@@H](C)C(=O)O | 5000 nM | 20 nM |  | 
8 | O=C(O)C(Cc1ccc(O)cc1)NC(=O)C(Cc1ccccc1)C(S)CCc1ccccc1 (stereo not given) | 1600 nM | 180 nM |  | 
9 | CC(C)C(NC(=O)C(Cc1ccccc1)C(C)S)C(=O)NC(Cc1ccc(O)cc1)C(=O)O (stereo not given) |  | 320 nM | 1300 nM | 
10 | CC(C)C[C@H](S)[C@H](Cc1ccccc1)C(=O)N[C@@H](C)C(=O)O | 10000 nM | 35 nM |  | 
11 | CC(C)C[C@H](S)[C@@H](Cc1ccccc1)C(=O)N[C@@H](C)C(=O)O |  | 3.6 nM |  | 16100 nM
12 | CC(S)C(Cc1ccccc1)C(=O)NCC(=O)O (stereo not given) |  | 50 nM | 11000 nM | 
13 | CC(C)CC(S)CC(=O)NC(Cc1ccccc1)C(=O)NC(Cc1ccc(O)cc1)C(=O)O (stereo not given) |  | 50 nM | 2800 nM | 
14 | CC(NC(=O)C(Cc1ccccc1)C(S)CCc1ccccc1)C(=O)O (stereo not given) | 4000 nM | 44 nM |  | 
15 | CC(C)CC(S)C(Cc1ccccc1)C(=O)NC(C)C(=O)O (stereo not given) | 12000 nM | 14 nM |  | 
